Data from ChEMBL document CHEMBL2086286, “Synthesis, antitumor, cytotoxic and antioxidant evaluation of some new pyrazolotriazines attached to antipyrine moiety” (Eur J Med Chem, 2012).
Values after ≈ are worked out from the molar mass of the structure shown. Values joined by “and” are separate entries in the source; they are usually repeats but may differ in a detail not shown here. Equal entries are not always repeated. Active and inactive are the calls of the source. The calls are words filed in the database; no cut-off is given here.

Assays:
MCF7 = assay: Cytotoxicity against human MCF7 cells after 96 hrs by MTT assay; format: functional, cell-based; conditions: MCF7, 96 h
HepG2 = assay: Cytotoxicity against human HepG2 cells after 96 hrs by MTT assay; format: functional, cell-based; conditions: HepG2, 96 h
Vero = assay: Cytotoxicity against African green monkey Vero cells after 96 hrs by MTT assay; format: cell-based; conditions: Chlorocebus sabaeus
[1] = Antioxidant activity assessed as ABTS free radical scavenging activity at 1 mg/mL by spectroscopic analysis; format: functional
How it was run: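 ABTS radical cation generated by reacting ABTS with MnO2 (25 mg/mL) in phosphate buffer pH 7, then centrifuged and filtered. Absorbance read at 734 nm before and after adding test sample (1 mg/mL in MeOH/buffer 1:1). % inhibition = [A(control) − A(test)]/A(control) × 100. Ascorbic acid (2 mM) as positive control; solvent blank without ABTS.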

[2] = Cytotoxicity against mouse EAC after 2 hrs by trypan blue staining based hemocytometer analysis; format: functional, Ehrlich; conditions: for IC50: ehrlich
How it was run: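 Ehrlich ascites cells aspirated aseptically from the peritoneal cavity of a donor animal. Held in RPMI with 10% FBS at 37 °C, 5% CO2 for 2 h with compound at 25, 50 and 100 µg, final DMSO 0.1%. Dead cells counted by trypan blue staining on a hemocytometer; DMSO-only control viability exceeded 95%. 5-Fluorouracil as reference.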

WI-38 = assay: Cytotoxicity against human WI38 cells after 96 hrs by MTT assay; format: functional, cell-based; conditions: WI-38, 96 h
Nucleic Acid = assay: Protective activity against bleomycin-iron complex-induced DNA damage at 0.1 mg/ml after 1 hr; format: nucleic-acid assay
How it was run: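 Final reaction mixture: DNA 0.2 mg/mL, bleomycin 0.05 mg/mL, FeCl3 0.025 mM, MgCl2 5 mM, KH2PO4/KOH pH 7.0 30 mM, and test sample 0.1 mg/mL (in MeOH) or ascorbic acid 0.24 mM. Incubated 1 h at 37 °C, stopped with EDTA. DNA damage measured by adding 1% TBA and 25% HCl, heating 15 min at 80 °C, then reading absorbance.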

| SMILES | IC50 (MCF7) [µg/mL] | IC50 (HepG2) [µg/mL] | IC50 (Vero) [µg/mL] | inhibition [1] [%] | ED25 [2] [µg] | ED100 [2] [µg] | IC50 [2] | IC50 (WI-38) [µg/mL] | Activity (Nucleic Acid) | ED50 [2] [µg] |
| --- | --- | --- | --- | --- | --- | --- | --- | --- | --- | --- |
| Cc1nn2c(N)c(-c3nc4ccccc4s3)nnc2c1/N=N/c1c(C)n(C)n(-c2ccccc2)c1=O | 186 (≈ 374 µM) | 225 (≈ 454 µM) | 244 (≈ 491 µM) | 17.2 | 26.63 | 64 | 93.8 µg and 49 µg | 199 (≈ 400 µM) | – | – |
| Cc1[nH]nc(NN=C2C(=O)CCCC2=O)c1/N=N/c1c(C)n(C)n(-c2ccccc2)c1=O | 29.9 (≈ 68.8 µM) | 16.2 (≈ 37.3 µM) | 24.8 (≈ 57.1 µM) | 40 | 0.88 | 80 | 98.8 µg and 63.3 µg | 19.8 (≈ 45.6 µM) | Active | – |
| Cc1[nH]nc(N/N=C(\SC#N)C(=O)c2ccccc2)c1/N=N/c1c(C)n(C)n(-c2ccccc2)c1=O | 101 (≈ 202 µM) | 95.3 (≈ 191 µM) | 96.8 (≈ 194 µM) | 17.6 | 26.92 | 65.2 | 94.3 µg and 48.1 µg | 92.8 (≈ 186 µM) | Active | – |
| Cc1[nH]nc(NN=C(C#N)C#N)c1/N=N/c1c(C)n(C)n(-c2ccccc2)c1=O | 221 (≈ 570 µM) | 183 (≈ 470 µM) | 209 (≈ 537 µM) | 17.2 | 27.85 | 64 | 94.3 µg | 197 (≈ 508 µM) | – | – |
| Cc1nn2c(nnc3c(C)n[nH]c32)c1/N=N/c1c(C)n(C)n(-c2ccccc2)c1=O | 411 (≈ 1020 µM) | 210 (≈ 521 µM) | 276 (≈ 687 µM) | 16.1 | 34.69 | 61 | 92.1 µg and 43 µg | 311 (≈ 772 µM) | – | – |
| Cc1nn2c(N)c(C#N)nnc2c1/N=N/c1c(C)n(C)n(-c2ccccc2)c1=O | 452 (≈ 1160 µM) | 254 (≈ 654 µM) | 301 (≈ 775 µM) | 15.9 | 34.26 | 62 | 91.9 µg and 42.8 µg | 377 (≈ 971 µM) | – | – |
| Cc1[nH]nc(N/N=C(\C#N)c2nc3ccccc3s2)c1/N=N/c1c(C)n(C)n(-c2ccccc2)c1=O | 164 (≈ 330 µM) | 179 (≈ 360 µM) | 181 (≈ 364 µM) | 19.3 | 11.17 | 70.8 | 95 µg and 56.4 µg | 169 (≈ 341 µM) | – | – |
| CC(=N)/C(C#N)=N\Nc1n[nH]c(C)c1/N=N/c1c(C)n(C)n(-c2ccccc2)c1=O | 69 (≈ 171 µM) | 70.8 (≈ 175 µM) | 735 (≈ 1820 µM) | 28.6 | 1.3 | 80 | 97.5 µg and 60.1 µg | 70.2 (≈ 174 µM) | – | – |
| Cc1[nH]nc(N)c1/N=N/c1c(C)n(C)n(-c2ccccc2)c1=O | 84.7 (≈ 272 µM) | 79.1 (≈ 254 µM) | 80.3 (≈ 258 µM) | 28.4 | 1.71 | 79.3 | 97 µg and 58 µg | 73.1 (≈ 235 µM) | – | – |
| CC(=N)/C(C#N)=N\Nc1c(C)n(C)n(-c2ccccc2)c1=O | 15.1 (≈ 51 µM) | 8.3 (≈ 28 µM) | 10 (≈ 33.7 µM) | 80.9 | 0.46 | 97.2 | 100 µg | 13.8 (≈ 46.6 µM) | Active | – |
| CCOC(=O)c1nnc2c(/N=N/c3c(C)n(C)n(-c4ccccc4)c3=O)c(C)nn2c1N | 420 (≈ 965 µM) | 268 (≈ 616 µM) | 284 (≈ 653 µM) | 17.6 | 28.02 | 65.3 | 94 µg and 47 µg | 367 (≈ 843 µM) | – | – |
| Cc1nn2c3c(nnc2c1/N=N/c1c(C)n(C)n(-c2ccccc2)c1=O)C(=O)CCC3 | 68.2 (≈ 164 µM) | 55.3 (≈ 133 µM) | 61.1 (≈ 147 µM) | 52.5 | 0.67 | 91.4 | 99 µg and 80.2 µg | 53 (≈ 127 µM) | Active | – |
| CC(=N)c1nnc2c(/N=N/c3c(C)n(C)n(-c4ccccc4)c3=O)c(C)nn2c1N | 152 (≈ 375 µM) | 139 (≈ 343 µM) | 164 (≈ 406 µM) | 24.4 | 14.38 | 70.1 | 95.5 µg and 55 µg | 175 (≈ 433 µM) | – | – |
| O=c1[nH]cc(F)c(=O)[nH]1 [FLUOROURACIL] | 2.5 (≈ 19.2 µM) | 9.1 (≈ 70 µM) | 6.4 (≈ 49.2 µM) | – | 32.26 | 68 | 97.3 µg | 4 (≈ 30.8 µM) | – | 38.6 |
| CC(=O)c1nnc2c(/N=N/c3c(C)n(C)n(-c4ccccc4)c3=O)c(C)nn2c1C | 30.6 (≈ 75.7 µM) | 39.3 (≈ 97.2 µM) | 33.1 (≈ 81.8 µM) | 27.5 | 11.01 | 73.9 | 96.7 µg and 55.5 µg | 40.3 (≈ 99.6 µM) | – | – |
| CC(=O)C(=NNc1n[nH]c(C)c1/N=N/c1c(C)n(C)n(-c2ccccc2)c1=O)C(C)=O | 214 (≈ 507 µM) | 174 (≈ 412 µM) | 199 (≈ 472 µM) | 25.8 | 15.59 | 70 | 95 µg and 54.1 µg | 189 (≈ 446 µM) | – | – |
| O=C1O[C@H]([C@@H](O)CO)C(O)=C1O | – | – | – | 92.3 | – | – | – | – | – | – |
| Cc1[nH]nc(N/N=C(/C#N)C(N)=C(C#N)C#N)c1/N=N/c1c(C)n(C)n(-c2ccccc2)c1=O | 192 (≈ 422 µM) | 148 (≈ 325 µM) | 212 (≈ 467 µM) | 9.86 | 64.48 | 38 | – | 176 (≈ 387 µM) | – | – |
| CC1=NNC(=O)/C1=N/Nc1n[nH]c(C)c1/N=N/c1c(C)n(C)n(-c2ccccc2)c1=O | 393 (≈ 935 µM) | 202 (≈ 480 µM) | 214 (≈ 508 µM) | 16.1 | 26.63 | 63.3 | 93 µg and 45.5 µg | 300 (≈ 713 µM) | – | – |
| CCOC(=O)/C(C#N)=N/Nc1n[nH]c(C)c1/N=N/c1c(C)n(C)n(-c2ccccc2)c1=O | 150 (≈ 344 µM) | 153 (≈ 352 µM) | 179 (≈ 412 µM) | 21.6 | 22.53 | 68.7 | 94.9 µg and 49.8 µg | 169 (≈ 389 µM) | – | – |
| Cc1[nH]nc(-n2nc(C(=O)c3ccccc3)sc2=N)c1/N=N/c1c(C)n(C)n(-c2ccccc2)c1=O | 210 (≈ 420 µM) | 186 (≈ 373 µM) | 210 (≈ 421 µM) | 15.7 | 39.36 | 60.5 | 90.7 µg | 171 (≈ 343 µM) | – | – |
| Cc1nn2c(nnc3c(N)c(C#N)c(N)nc32)c1/N=N/c1c(C)n(C)n(-c2ccccc2)c1=O | 419 (≈ 922 µM) | 203 (≈ 448 µM) | 220 (≈ 485 µM) | 8.28 | 62.53 | 40.6 | – | 303 (≈ 667 µM) | – | – |
